Assay results taken from PMC6215875 (Cancer Science, 2018).
Like-named read-outs stand apart in the source and are kept apart here.

Assays:
advanced GIST = settings: cited from earlier work; for median PFS: advanced GIST patients
[1] = Body weight and survival of GIST430 xenograft mice; format: in vivo; settings: regorafenib 30 mg/kg; for body weight (mean ± SE): oral, 2 weeks, BPR1J373 50 mg/kg, sunitinib 40 mg/kg
In short: (§1)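 Male NOD-SCID mice (6–8 weeks, SPF) received GIST430 cells (2 × 10⁷/mouse) s.c. At 50–100 mm³, vehicle or test compound in 20% (2-hydroxypropyl)-β-cyclodextrin was given orally on days 1–5 weekly for 2 weeks. Controls n=5, treated groups n=6. Tumor volume (length × width² × π/6) and body weight were recorded three times weekly up to 16 days. Comparison: Wilcoxon rank sum.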

GIST430 cells = experiment: Cell cycle analysis, GIST430; format: cell-based; settings: BPR1J373 at 10 nmol/L, 100 nmol/L, and 1 μmol/L
In short: (§2)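 Test compound added at the doses stated, and cells harvested over a time course. Cells washed twice in PBS, fixed overnight in cold 70% ethanol, and pelleted at 5000 g for 5 min. Pellets incubated with 0.2 mg/mL RNase A for 1 h, then stained with 20 μg/mL propidium iodide at room temperature. DNA content read by flow cytometry. Mean ± SE of triplicate experiments.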

KIT mutants [2] = format: cell-based; settings: 1 μmol/L; for suppression of KIT activation (phosphorylation): COS-1, 4 double mutations (∆557-558 with V654A, T670I, D820G or N822K); for suppression of KIT phosphorylation: COS-1, single mutations in exons 13, 14, and 17, 30 minutes
GIST48 cells = experiment: Cell cycle analysis, GIST48; format: cell-based; settings: GIST48, 1 μmol/L
In short: as §2

GIST430 xenograft = GIST430 xenograft in NOD-SCID mice; format: in vivo; settings: for KIT and KIT phosphorylation in tumors compared with controls: GIST430 xenograft tumors after treatment, Figure 6B
In short: as §1

GIST-T1 cells = experiment: Cell proliferation assay, GIST-T1; format: cell-based; settings: imatinib-sensitive GIST-T1, Figure S2A
In short: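 GIST-T1 cells were grown in RPMI-1640 with 10% FBS at 37°C, 5% CO₂. 4 × 10⁴ cells were exposed to a range of test compound doses for 120 h. They were then stained with methylene blue for 1 h, and absorbance was read at […].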

KIT mutants [3] = target: KIT mutants (Homo sapiens, UniProt P10721, D816V); settings: COS-1, D816V in exon 17; cited from earlier work
Chain of KIT mutants (Homo sapiens, UniProt P10721, D816V) (P10721 26-976 D816V): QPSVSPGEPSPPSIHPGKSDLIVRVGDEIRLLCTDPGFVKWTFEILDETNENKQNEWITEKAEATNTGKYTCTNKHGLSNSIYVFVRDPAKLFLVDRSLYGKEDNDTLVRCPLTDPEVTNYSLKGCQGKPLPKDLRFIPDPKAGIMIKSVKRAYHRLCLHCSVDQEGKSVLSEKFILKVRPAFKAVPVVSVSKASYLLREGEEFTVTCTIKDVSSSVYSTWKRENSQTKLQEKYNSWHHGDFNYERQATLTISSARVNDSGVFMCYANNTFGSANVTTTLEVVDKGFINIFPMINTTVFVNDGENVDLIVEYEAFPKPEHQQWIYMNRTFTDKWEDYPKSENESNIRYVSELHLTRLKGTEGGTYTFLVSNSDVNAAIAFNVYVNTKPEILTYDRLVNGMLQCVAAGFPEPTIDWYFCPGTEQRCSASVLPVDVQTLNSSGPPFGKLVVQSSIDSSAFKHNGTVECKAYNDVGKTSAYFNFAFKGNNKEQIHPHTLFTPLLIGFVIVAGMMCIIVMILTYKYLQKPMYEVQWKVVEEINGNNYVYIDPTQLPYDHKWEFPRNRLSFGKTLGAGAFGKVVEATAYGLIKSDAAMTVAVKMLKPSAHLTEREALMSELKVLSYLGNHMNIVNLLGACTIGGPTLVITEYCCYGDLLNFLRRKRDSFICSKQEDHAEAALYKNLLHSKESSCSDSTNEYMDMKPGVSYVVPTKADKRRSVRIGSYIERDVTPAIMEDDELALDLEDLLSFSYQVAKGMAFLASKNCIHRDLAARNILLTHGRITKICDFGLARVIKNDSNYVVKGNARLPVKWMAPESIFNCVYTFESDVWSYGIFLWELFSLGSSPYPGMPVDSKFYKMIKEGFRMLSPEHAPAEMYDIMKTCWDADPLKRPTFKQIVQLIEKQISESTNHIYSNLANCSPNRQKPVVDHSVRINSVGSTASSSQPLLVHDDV

Compound	median PFS (advanced GIST; third-line treatment, phase III) [months]	body weight (mean ± SE) [1] [g]	mice that died before completion of the experiment ([1]; 6 mice, died at day 14)	cell cycle change (GIST430 cells)	suppression of KIT activation (phosphorylation) (KIT mutants [2])	suppression of KIT phosphorylation (KIT mutants [2])	cell cycle change (GIST48 cells)	KIT and KIT phosphorylation in tumors compared with controls (GIST430 xenograft)	median PFS (advanced GIST; second-line treatment) [months]	antiproliferative effect (GIST-T1 cells)	antitumor effect vs control, P (Wilcoxon rank sum test) (GIST430 xenograft; oral, day 1 to day 5 per week for 2 weeks, BPR1J373 50 mg/kg, sunitinib 40 mg/kg)	suppression of KIT phosphorylation (KIT mutants [3])	disease control rate (advanced GIST; advanced GIST, initial phase II study) [%]
CNC(=O)c1cc(Oc2ccc(NC(=O)Nc3ccc(Cl)c(C(F)(F)F)c3)c(F)c2)ccn1 [Regorafenib]	4.8	28.82 ± 0.52	1	did not induce significant cell cycle changes	variable effects	differentially suppressed	only a mild increase in subG1 and a mild decrease in S and G2/M proportions	decreased expression levels of KIT and KIT phosphorylation	–	–	–	–	–
CCN(CC)CCNC(=O)c1c(C)[nH]c(/C=C2\C(=O)Nc3ccc(F)cc32)c1C [Sunitinib]	–	29.1 ± 1.04	–	–	variable effects	differentially suppressed	–	decreased expression levels of KIT and KIT phosphorylation	6.8	best antiproliferative effects	0.03	resistant	–
Cc1ccc(NC(=O)c2ccc(CN3CCN(C)CC3)cc2)cc1Nc1nccc(-c2cccnc2)n1 [Imatinib]	–	–	–	–	variable effects	differentially suppressed	Neither 1 μmol/L imatinib nor nilotinib induced S or G2/M arrest	–	–	–	–	resistant	81.6
Cc1cn(-c2cc(NC(=O)c3ccc(C)c(Nc4nccc(-c5cccnc5)n4)c3)cc(C(F)(F)F)c2)cn1 [Nilotinib]	–	–	–	–	variable effects	differentially suppressed	Neither 1 μmol/L imatinib nor nilotinib induced S or G2/M arrest	–	–	best antiproliferative effects	–	resistant	–
